Results as given in ChEMBL document CHEMBL1255404, “Spread of OXA-48-encoding plasmid in Turkey and beyond” (2010).
Converted amounts (≈) assume the structure as drawn.

Columns and labels:
Assay type in all cases: functional
Escherichia coli [1] = assay: Antimicrobial activity against Escherichia coli isolate J53 harboring pEnc1 containing beta-lactamase OXA-48 located within transposon Tn1999 by Etest method
In short: (§1)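 β-Lactam MICs read with Etest strips. Strains are E. coli J53 recipient and J53 transconjugants carrying OXA-48-positive plasmids recovered from clinical enterobacterial isolates.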

Escherichia coli [2] = assay: Antimicrobial activity against Escherichia coli isolate J53 by Etest method in presence of beta-lactamase inhibitor clavulanic acid
Enterobacter cloacae [3] = assay: Antimicrobial activity against Enterobacter cloacae isolate 1 expressing beta-lactamase OXA-48 and SHV-5 by Etest method
Escherichia coli [4] = assay: Antimicrobial activity against Escherichia coli isolate J53 harboring pEnc2 containing beta-lactamase OXA-48 located within transposon Tn1999 by Etest method in presence of beta-lactamase inhibitor clavulanic acid; in short: as §1
Escherichia coli [5] = assay: Antimicrobial activity against Escherichia coli isolate J53 harboring p5A containing beta-lactamase OXA-48 located within transposon Tn1999 by Etest method; in short: as §1
Providencia rettgeri [6] = assay: Antimicrobial activity against Providencia rettgeri isolate expressing beta-lactamase OXA-48 and TEM-101 by Etest method
Escherichia coli [7] = assay: Antimicrobial activity against Escherichia coli isolate A expressing beta-lactamase OXA-48 and TEM-150 by Etest method
Klebsiella pneumoniae [8] = assay: Antimicrobial activity against Klebsiella pneumoniae isolate KpB expressing OXA-48 and CTX-M-15 by Etest method
Enterobacter cloacae [9] = assay: Antimicrobial activity against Enterobacter cloacae isolate 2 expressing beta-lactamase OXA-48 and SHV-5 by Etest method
Klebsiella pneumoniae [10] = assay: Antimicrobial activity against Klebsiella pneumoniae isolate Kp5A expressing beta-lactamase OXA-48 and SHV-5 by Etest method
Klebsiella pneumoniae [11] = assay: Antimicrobial activity against Klebsiella pneumoniae isolate KpBIC expressing beta-lactamase OXA-48 by Etest method in presence of beta-lactamase inhibitor clavulanic acid
In short: (§2)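 MICs of β-lactams read from Etest strips. The test organisms are carbapenem-resistant, OXA-48-positive clinical Enterobacteriaceae isolates recovered from Turkey, Lebanon, Egypt, France and Belgium.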

Escherichia coli [12] = assay: Antimicrobial activity against Escherichia coli isolate J53 harboring p4A containing beta-lactamase OXA-48 located within transposon Tn1999 by Etest method in presence of beta-lactamase inhibitor clavulanic acid; in short: as §1
Klebsiella pneumoniae [13] = assay: Antimicrobial activity against Klebsiella pneumoniae isolate KpL expressing beta-lactamase OXA-48 by Etest method in presence of beta-lactamase inhibitor clavulanic acid; in short: as §2
Klebsiella pneumoniae [14] = assay: Antimicrobial activity against Klebsiella pneumoniae isolate KpL expressing beta-lactamase OXA-48 by Etest method
Escherichia coli [15] = assay: Antimicrobial activity against Escherichia coli isolate J53 harboring pE containing beta-lactamase OXA-48 located within transposon Tn1999.2 by Etest method in presence of beta-lactamase inhibitor clavulanic acid; in short: as §1
Klebsiella pneumoniae [16] = assay: Antimicrobial activity against Klebsiella pneumoniae isolate Kp4A expressing beta-lactamase OXA-48 and CTX-M-15 by Etest method in presence of beta-lactamase inhibitor clavulanic acid; in short: as §2
Escherichia coli [17] = assay: Antimicrobial activity against Escherichia coli isolate TOP10 by Etest method
In short: (§3)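 β-Lactam MICs read with Etest strips. Strains are E. coli TOP10 host and TOP10 transformants made with plasmid DNA extract when conjugation failed. Transformants were selected on LB agar with ticarcillin 50 μg/ml.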

Escherichia coli [18] = assay: Antimicrobial activity against Escherichia coli isolate J53 harboring pCF containing beta-lactamase OXA-48 located within transposon Tn1999 by Etest method; in short: as §1
Escherichia coli [19] = assay: Antimicrobial activity against Escherichia coli isolate J53 harboring pI-2 containing beta-lactamase OXA-48 located within transposon Tn1999.2 by Etest method; in short: as §1
Escherichia coli [20] = assay: Antimicrobial activity against Escherichia coli isolate J53 harboring p3A containing beta-lactamase OXA-48 located within transposon Tn1999 by Etest method; in short: as §1
Escherichia coli [21] = assay: Antimicrobial activity against Escherichia coli isolate J53 harboring pEnc2 containing beta-lactamase OXA-48 located within transposon Tn1999 by Etest method; in short: as §1
Escherichia coli [22] = assay: Antimicrobial activity against Escherichia coli isolate TOP10 by Etest method in presence of beta-lactamase inhibitor clavulanic acid; in short: as §3
Klebsiella pneumoniae [23] = assay: Antimicrobial activity against Klebsiella pneumoniae isolate KpI-2 expressing beta-lactamase OXA-48 and CTX-M-15 by Etest method
Enterobacter cloacae [24] = assay: Antimicrobial activity against Enterobacter cloacae isolate 1 expressing beta-lactamase OXA-48 and SHV-5 by Etest method in presence of beta-lactamase inhibitor clavulanic acid; in short: as §2
Klebsiella pneumoniae [25] = assay: Antimicrobial activity against Klebsiella pneumoniae isolate KpBEL expressing beta-lactamase OXA-48 by Etest method in presence of beta-lactamase inhibitor clavulanic acid; in short: as §2
Escherichia coli [26] = assay: Antimicrobial activity against Escherichia coli isolate J53 harboring pL containing beta-lactamase OXA-48 located within transposon Tn1999.2 by Etest method in presence of beta-lactamase inhibitor clavulanic acid; in short: as §1
Escherichia coli [27] = assay: Antimicrobial activity against Escherichia coli isolate J53 harboring p3A containing beta-lactamase OXA-48 located within transposon Tn1999 by Etest method in presence of beta-lactamase inhibitor clavulanic acid; in short: as §1
Escherichia coli [28] = assay: Antimicrobial activity against Escherichia coli isolate J53 harboring pA-1 containing beta-lactamase OXA-48 located within transposon Tn1999 by Etest method in presence of beta-lactamase inhibitor clavulanic acid; in short: as §1
Escherichia coli [29] = assay: Antimicrobial activity against Escherichia coli isolate J53 harboring pEnc1 containing beta-lactamase OXA-48 located within transposon Tn1999 by Etest method in presence of beta-lactamase inhibitor clavulanic acid; in short: as §1
Providencia rettgeri [30] = assay: Antimicrobial activity against Providencia rettgeri isolate expressing beta-lactamase OXA-48 and TEM-101 by Etest method in presence of beta-lactamase inhibitor clavulanic acid; in short: as §2
Klebsiella pneumoniae [31] = assay: Antimicrobial activity against Klebsiella pneumoniae isolate KpI-1 expressing beta-lactamase OXA-48 and CTX-M-15 by Etest method in presence of beta-lactamase inhibitor clavulanic acid; in short: as §2
Enterobacter cloacae [32] = assay: Antimicrobial activity against Enterobacter cloacae isolate 2 expressing beta-lactamase OXA-48 and SHV-5 by Etest method in presence of beta-lactamase inhibitor clavulanic acid; in short: as §2
Escherichia coli [33] = assay: Antimicrobial activity against Escherichia coli isolate J53 harboring pA-1 containing beta-lactamase OXA-48 located within transposon Tn1999 by Etest method; in short: as §1
Klebsiella pneumoniae [34] = assay: Antimicrobial activity against Klebsiella pneumoniae isolate Kp3A expressing beta-lactamase OXA-48 by Etest method; in short: as §2
Escherichia coli [35] = assay: Antimicrobial activity against Escherichia coli isolate J53 harboring pI-1 containing beta-lactamase OXA-48 located within transposon Tn1999.2 by Etest method; in short: as §1
Escherichia coli [36] = assay: Antimicrobial activity against Escherichia coli isolate J53 harboring p7A containing beta-lactamase OXA-48 located within transposon Tn1999 by Etest method in presence of beta-lactamase inhibitor clavulanic acid; in short: as §1
Escherichia coli [37] = assay: Antimicrobial activity against Escherichia coli isolate TOP10 harboring pPR containing beta-lactamase and TEM-101 by Etest method; in short: as §3
Klebsiella pneumoniae [38] = assay: Antimicrobial activity against Klebsiella pneumoniae isolate Kp6A expressing beta-lactamase OXA-48 and TEM-150 by Etest method
Escherichia coli [39] = assay: Antimicrobial activity against Escherichia coli isolate J53 harboring pEcA containing beta-lactamase OXA-48 located within transposon Tn1999.2 by Etest method in presence of beta-lactamase inhibitor clavulanic acid; in short: as §1
Klebsiella pneumoniae [40] = assay: Antimicrobial activity against Klebsiella pneumoniae isolate KpBEL expressing beta-lactamase OXA-48 by Etest method; in short: as §2

SMILES | MIC (Escherichia coli [1]) [µg/mL] | MIC (Escherichia coli [2]) [µg/mL] | MIC (Enterobacter cloacae [3]) [µg/mL] | MIC (Escherichia coli [4]) [µg/mL] | MIC (Escherichia coli [5]) [µg/mL] | MIC (Providencia rettgeri [6]) [µg/mL] | MIC (Escherichia coli [7]) [µg/mL] | MIC (Klebsiella pneumoniae [8]) [µg/mL] | MIC (Enterobacter cloacae [9]) [µg/mL] | MIC (Klebsiella pneumoniae [10]) [µg/mL] | MIC (Klebsiella pneumoniae [11]) [µg/mL] | MIC (Escherichia coli [12]) [µg/mL] | MIC (Klebsiella pneumoniae [13]) [µg/mL] | MIC (Klebsiella pneumoniae [14]) [µg/mL] | MIC (Escherichia coli [15]) [µg/mL] | MIC (Klebsiella pneumoniae [16]) [µg/mL] | MIC (Escherichia coli [17]) [µg/mL] | MIC (Escherichia coli [18]) [µg/mL] | MIC (Escherichia coli [19]) [µg/mL] | MIC (Escherichia coli [20]) [µg/mL] | also measured
CC1(C)S[C@@H]2[C@H](NC(=O)[C@H](C(=O)O)c3ccsc3)C(=O)N2[C@H]1C(=O)O [TICARCILLIN] | > 512 | 2 | > 512 | > 512 | > 512 | > 256 | > 256 | > 512 | > 512 | > 512 | > 512 | > 512 | > 256 | > 256 | > 512 | > 512 | 4 (≈ 10.4 µM) | > 512 | > 512 | > 512 | MIC (Escherichia coli [21]): > 512 µg/mL; MIC (Escherichia coli [22]): 4 µg/mL; MIC (Klebsiella pneumoniae [23]): > 512 µg/mL; MIC (Enterobacter cloacae [24]): > 512 µg/mL; MIC (Klebsiella pneumoniae [25]): > 256 µg/mL; MIC (Escherichia coli [26]): > 256 µg/mL; MIC (Escherichia coli [27]): > 512 µg/mL; MIC (Escherichia coli [28]): 128 µg/mL; MIC (Escherichia coli [29]): > 512 µg/mL; MIC (Providencia rettgeri [30]): > 256 µg/mL; MIC (Klebsiella pneumoniae [31]): > 512 µg/mL; MIC (Enterobacter cloacae [32]): > 512 µg/mL; MIC (Escherichia coli [33]): > 512 µg/mL; MIC (Klebsiella pneumoniae [34]): > 512 µg/mL; MIC (Escherichia coli [35]): > 512 µg/mL; MIC (Escherichia coli [36]): > 512 µg/mL; MIC (Escherichia coli [37]): > 256 µg/mL; MIC (Klebsiella pneumoniae [38]): > 512 µg/mL; MIC (Escherichia coli [39]): > 256 µg/mL; MIC (Klebsiella pneumoniae [40]): > 256 µg/mL
CC1(C)S[C@@H]2[C@H](NC(=O)[C@H](N)c3ccc(O)cc3)C(=O)N2[C@H]1C(=O)O [AMOXICILLIN] | > 512 | 4 | > 512 | > 512 | > 512 | > 256 | > 256 | > 512 | > 512 | > 512 | > 512 | > 512 | > 256 | > 256 | > 512 | > 512 | 4 (≈ 10.9 µM) | > 512 | > 512 | > 512 | MIC (Escherichia coli [21]): > 512 µg/mL; MIC (Escherichia coli [22]): 4 µg/mL; MIC (Klebsiella pneumoniae [23]): > 512 µg/mL; MIC (Enterobacter cloacae [24]): > 512 µg/mL; MIC (Klebsiella pneumoniae [25]): > 256 µg/mL; MIC (Escherichia coli [26]): > 256 µg/mL; MIC (Escherichia coli [27]): > 512 µg/mL; MIC (Escherichia coli [28]): 128 µg/mL; MIC (Escherichia coli [29]): > 512 µg/mL; MIC (Providencia rettgeri [30]): > 256 µg/mL; MIC (Klebsiella pneumoniae [31]): > 512 µg/mL; MIC (Enterobacter cloacae [32]): > 512 µg/mL; MIC (Escherichia coli [33]): > 512 µg/mL; MIC (Klebsiella pneumoniae [34]): > 512 µg/mL; MIC (Escherichia coli [35]): > 512 µg/mL; MIC (Escherichia coli [36]): > 512 µg/mL; MIC (Escherichia coli [37]): > 256 µg/mL; MIC (Klebsiella pneumoniae [38]): > 512 µg/mL; MIC (Escherichia coli [39]): > 256 µg/mL; MIC (Klebsiella pneumoniae [40]): > 256 µg/mL
